Data on 12 compounds can be found in ChEMBL document CHEMBL4325897, “Discovery, synthesis of novel fusidic acid derivatives possessed amino-terminal groups at the 3-hydroxyl position with anticancer activity” (Eur J Med Chem, 2019).

SMILES strings stand for the structures.

Experiment [1] can be described thus: Cytotoxicity against human KBV cells assessed as cell viability at 5 uM after 72 hrs by MTT assay relative to control. The experiment is classed as functional. Particulars: read-out: Activity. The gist of the method: (§1)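 Cells grown in DMEM with 10% heat-inactivated FCS and penicillin/streptomycin at 37 °C, 5% CO2, and used in log phase. Seeded in 96-well plates and exposed to compounds at 5 μM and 1.5 μM for 72 h. MTT added, formazan dissolved in DMSO, OD read at 570 nm, and survival rate calculated. Average of at least three independent experiments.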
In general terms: Formazan colour is commonly taken as a measure of viable cells.

Experiment [2] has as its system MKN-45. Briefly: Cytotoxicity against human MKN45 cells assessed as cell viability at 5 uM after 72 hrs by MTT assay relative to control. Type of experiment: functional. Particulars: MKN-45, 72 h, read-out: Activity. The gist of the method: as §1
Experiment [3] concerns HeLa. Briefly: Cytotoxicity against human HeLa cells assessed as cell viability at 1.5 uM after 72 hrs by MTT assay relative to control. Type of experiment: functional. The settings on record: read-out: Activity. The gist of the method: as §1
The subject of experiment [4] is HeLa. As to the kind of experiment: Cytotoxicity against human HeLa cells assessed as cell viability at 5 uM after 72 hrs by MTT assay relative to control. Type of experiment: functional. The settings on record: read-out: Activity. The gist of the method:
as §1

A short description of experiment [5]: Cytotoxicity against human KBV cells assessed as cell viability at 1.5 uM after 72 hrs by MTT assay relative to control. Type of experiment: functional. The settings on record: read-out: Activity. The gist of the method:
as §1

In experiment [6] the test system is U-87 MG. As to the kind of experiment: Cytotoxicity against human U87 cells assessed as cell viability at 1.5 uM after 72 hrs by MTT assay relative to control. Particulars: read-out: Activity. Type of experiment: functional, U-87MG ATCC. The gist of the method: as §1
Experiment [7] deals with MKN-45. Briefly: Cytotoxicity against human MKN45 cells assessed as cell viability at 1.5 uM after 72 hrs by MTT assay relative to control. Type of experiment: functional. The settings on record: MKN-45, 72 h, read-out: Activity. The gist of the method: as §1
Experiment [8] relates to U-87 MG. As to the kind of experiment: Cytotoxicity against human U87 cells assessed as cell viability at 5 uM after 72 hrs by MTT assay relative to control. The experiment is classed as functional, U-87MG ATCC. The settings on record: read-out: Activity. The gist of the method: as §1

Consider `CC(=O)O[C@H]1C[C@@]2(C)[C@@H](C[C@@H](O)[C@H]3[C@@]4(C)CC[C@@H](OC(=O)c5ccccc5C(=O)n5cccn5)[C@@H](C)[C@@H]4CC[C@@]32C)/C1=C(\CCC=C(C)C)C(=O)OCc1ccccc1`, for which the viability at 5 µM was 79% in experiment [1], 96% in the experiment with MKN-45 [2], 82% with HeLa [4] and 87% in the experiment on U-87 MG [8]. Further, the viability at 1.5 µM in the experiment with HeLa [3] was found to be 90%; in experiment [5], 85%; with U-87 MG [6], 90%; in the experiment with MKN-45 [7] it was 101%.
As to `CC(=O)O[C@H]1C[C@@]2(C)[C@@H](C[C@@H](O)[C@H]3[C@@]4(C)CC[C@@H](OC(=O)c5ccccc5C(=O)N5CCOCC5)[C@@H](C)[C@@H]4CC[C@@]32C)/C1=C(\CCC=C(C)C)C(=O)OCc1ccccc1`, the viability at 5 µM in experiment [1] is 66%; with MKN-45 [2], 92%; in the experiment on HeLa [4] it was 60%; in the experiment with U-87 MG [8], 77%. Also, the viability at 1.5 µM in the experiment with HeLa [3] is 76%; in experiment [5], 81%; in the experiment with U-87 MG [6], 86%; in the experiment on MKN-45 [7], 104%.
In the case of `CC(=O)O[C@H]1C[C@@]2(C)[C@@H](C[C@@H](O)[C@H]3[C@@]4(C)CC[C@@H](OC(=O)CCC(=O)N5CCOCC5)[C@@H](C)[C@@H]4CC[C@@]32C)/C1=C(\CCC=C(C)C)C(=O)OCc1ccccc1`, the viability at 5 µM in experiment [1] is 66%; in the experiment with MKN-45 [2], 78%; in the experiment with HeLa [4], 64%; in the experiment on U-87 MG [8], 93%. In addition, the viability at 1.5 µM stood at 76% with HeLa [3], 78% in experiment [5], 91% in the experiment with U-87 MG [6] and 82% with MKN-45 [7].
On to `CC(=O)O[C@H]1C[C@@]2(C)[C@@H](C[C@@H](O)[C@H]3[C@@]4(C)CC[C@@H](OC(=O)C(N)CC(C)C)[C@@H](C)[C@@H]4CC[C@@]32C)/C1=C(\CCC=C(C)C)C(=O)OCc1ccccc1` (stereo partly specified), for which the viability at 5 µM in experiment [1] came to 83%; in the experiment on MKN-45 [2] it was 92%; in the experiment with HeLa [4] it was 22%; in the experiment with U-87 MG [8], 111%. For the same compound, the viability at 1.5 µM in the experiment with HeLa [3] worked out at 99%; in experiment [5] it was 96%; in the experiment with U-87 MG [6], 106%; with MKN-45 [7] it was 95%.
With `CC(=O)O[C@H]1C[C@@]2(C)[C@@H](C[C@@H](O)[C@H]3[C@@]4(C)CC[C@@H](OC(=O)c5ccccc5C(=O)N5CCN(C)CC5)[C@@H](C)[C@@H]4CC[C@@]32C)/C1=C(\CCC=C(C)C)C(=O)OCc1ccccc1`, the viability at 5 µM worked out at 75% in experiment [1], 99% with MKN-45 [2], 73% in the experiment on HeLa [4] and 77% with U-87 MG [8]. The viability at 1.5 µM in the experiment on HeLa [3] amounted to 83%; in experiment [5], 89%; in the experiment on U-87 MG [6] it was 86%; with MKN-45 [7], 104%.
Consider `CC(=O)O[C@H]1C[C@@]2(C)[C@@H](C[C@@H](O)[C@H]3[C@@]4(C)CC[C@@H](OC(=O)CCC(=O)N5CCN(C)CC5)[C@@H](C)[C@@H]4CC[C@@]32C)/C1=C(\CCC=C(C)C)C(=O)OCc1ccccc1`, for which the viability at 5 µM is 71% in experiment [1], 75% in the experiment with MKN-45 [2], 47% with HeLa [4] and 88% in the experiment on U-87 MG [8]. The viability at 1.5 µM in the experiment on HeLa [3] stood at 70%; in experiment [5], 82%; in the experiment on U-87 MG [6] it was 87%; with MKN-45 [7], 81%.
For `CC(=O)O[C@H]1C[C@@]2(C)[C@@H](C[C@@H](O)[C@H]3[C@@]4(C)CC[C@@H](OC(=O)[C@@H](N)CCCCN)[C@@H](C)[C@@H]4CC[C@@]32C)/C1=C(\CCC=C(C)C)C(=O)OCc1ccccc1`, the viability at 5 µM in experiment [1] was 18%; in the experiment with MKN-45 [2], 8%; in the experiment on HeLa [4], 8%; in the experiment with U-87 MG [8] it was 9%. Also, the viability at 1.5 µM amounted to 101% with HeLa [3], 99% in experiment [5], 105% in the experiment on U-87 MG [6] and 91% in the experiment on MKN-45 [7].
`CC(=O)O[C@H]1C[C@@]2(C)[C@@H](C[C@@H](O)[C@H]3[C@@]4(C)CC[C@@H](OC(=O)c5nccnc5C(=O)O)[C@@H](C)[C@@H]4CC[C@@]32C)/C1=C(\CCC=C(C)C)C(=O)OCc1ccccc1`: the viability at 5 µM worked out at 108% in experiment [1], 87% with MKN-45 [2], 69% in the experiment on HeLa [4] and 90% in the experiment on U-87 MG [8]. Besides, the viability at 1.5 µM in the experiment with HeLa [3] came out at 76%; in experiment [5], 86%; with U-87 MG [6] it was 88%; in the experiment on MKN-45 [7] it was 95%.
For the compound `CC(=O)O[C@H]1C[C@@]2(C)[C@@H](C[C@@H](O)[C@H]3[C@@]4(C)CC[C@@H](OC(=O)CCC(=O)O)[C@@H](C)[C@@H]4CC[C@@]32C)/C1=C(\CCC=C(C)C)C(=O)OCc1ccccc1`, the viability at 5 µM in experiment [1] was 66%; in the experiment on MKN-45 [2], 76%; with HeLa [4], 69%; with U-87 MG [8] it was 84%. Besides, the viability at 1.5 µM with HeLa [3] was 83%; in experiment [5], 72%; with U-87 MG [6], 86%; in the experiment on MKN-45 [7], 74%.
For the compound `CC(=O)O[C@H]1C[C@@]2(C)[C@@H](C[C@@H](O)[C@H]3[C@@]4(C)CC[C@@H](OC(=O)CCC(=O)n5cccn5)[C@@H](C)[C@@H]4CC[C@@]32C)/C1=C(\CCC=C(C)C)C(=O)OCc1ccccc1`, the viability at 5 µM in experiment [1] turned out to be 80%; in the experiment with MKN-45 [2], 83%; in the experiment on HeLa [4] it was 71%; in the experiment with U-87 MG [8], 83%. Besides, the viability at 1.5 µM in the experiment on HeLa [3] was 75%; in experiment [5] it was 77%; with U-87 MG [6], 87%; in the experiment with MKN-45 [7], 88%.
With `CC(=O)O[C@H]1C[C@@]2(C)[C@@H](C[C@@H](O)[C@H]3[C@@]4(C)CC[C@@H](OC(=O)CCCCCCCCCCN)[C@@H](C)[C@@H]4CC[C@@]32C)/C1=C(\CCC=C(C)C)C(=O)OCc1ccccc1`, the viability at 5 µM worked out at 9% in experiment [1], 5% in the experiment on MKN-45 [2], 19% with HeLa [4] and 10% with U-87 MG [8]. Also, the viability at 1.5 µM in the experiment on HeLa [3] was determined as 100%; in experiment [5] it was 93%; in the experiment on U-87 MG [6], 49%; with MKN-45 [7], 96%.
For `CC(=O)O[C@H]1C[C@@]2(C)[C@@H](C[C@@H](O)[C@H]3[C@@]4(C)CC[C@@H](OC(=O)CCCCCCCN)[C@@H](C)[C@@H]4CC[C@@]32C)/C1=C(\CCC=C(C)C)C(=O)OCc1ccccc1`, the viability at 5 µM turned out to be 11% in experiment [1], 4% in the experiment with MKN-45 [2], 19% in the experiment on HeLa [4] and 10% in the experiment with U-87 MG [8]. For the same compound, the viability at 1.5 µM is 99% in the experiment on HeLa [3], 83% in experiment [5], 116% with U-87 MG [6] and 16% with MKN-45 [7].
